# Laboratory results reported in ChEMBL document CHEMBL4002564, “Design, synthesis and cytotoxicity studies of novel pyrazolo[1, 5-a]pyridine derivatives” (Eur J Med Chem, 2017).
# The source made the active and inactive calls. The calls are words filed in the database; no cut-off is given here.
# What was measured:
# [1] = target: T1, Epidermal growth factor receptor (Homo sapiens, UniProt P00533); assay: Inhibition of recombinant EGFR (unknown origin) using poly (Glu4, Tyr) as substrate assessed as inhibition at 100 uM after 60 mins by ADP-glo kinase assay
# T1 sequence (P00533 whole entry): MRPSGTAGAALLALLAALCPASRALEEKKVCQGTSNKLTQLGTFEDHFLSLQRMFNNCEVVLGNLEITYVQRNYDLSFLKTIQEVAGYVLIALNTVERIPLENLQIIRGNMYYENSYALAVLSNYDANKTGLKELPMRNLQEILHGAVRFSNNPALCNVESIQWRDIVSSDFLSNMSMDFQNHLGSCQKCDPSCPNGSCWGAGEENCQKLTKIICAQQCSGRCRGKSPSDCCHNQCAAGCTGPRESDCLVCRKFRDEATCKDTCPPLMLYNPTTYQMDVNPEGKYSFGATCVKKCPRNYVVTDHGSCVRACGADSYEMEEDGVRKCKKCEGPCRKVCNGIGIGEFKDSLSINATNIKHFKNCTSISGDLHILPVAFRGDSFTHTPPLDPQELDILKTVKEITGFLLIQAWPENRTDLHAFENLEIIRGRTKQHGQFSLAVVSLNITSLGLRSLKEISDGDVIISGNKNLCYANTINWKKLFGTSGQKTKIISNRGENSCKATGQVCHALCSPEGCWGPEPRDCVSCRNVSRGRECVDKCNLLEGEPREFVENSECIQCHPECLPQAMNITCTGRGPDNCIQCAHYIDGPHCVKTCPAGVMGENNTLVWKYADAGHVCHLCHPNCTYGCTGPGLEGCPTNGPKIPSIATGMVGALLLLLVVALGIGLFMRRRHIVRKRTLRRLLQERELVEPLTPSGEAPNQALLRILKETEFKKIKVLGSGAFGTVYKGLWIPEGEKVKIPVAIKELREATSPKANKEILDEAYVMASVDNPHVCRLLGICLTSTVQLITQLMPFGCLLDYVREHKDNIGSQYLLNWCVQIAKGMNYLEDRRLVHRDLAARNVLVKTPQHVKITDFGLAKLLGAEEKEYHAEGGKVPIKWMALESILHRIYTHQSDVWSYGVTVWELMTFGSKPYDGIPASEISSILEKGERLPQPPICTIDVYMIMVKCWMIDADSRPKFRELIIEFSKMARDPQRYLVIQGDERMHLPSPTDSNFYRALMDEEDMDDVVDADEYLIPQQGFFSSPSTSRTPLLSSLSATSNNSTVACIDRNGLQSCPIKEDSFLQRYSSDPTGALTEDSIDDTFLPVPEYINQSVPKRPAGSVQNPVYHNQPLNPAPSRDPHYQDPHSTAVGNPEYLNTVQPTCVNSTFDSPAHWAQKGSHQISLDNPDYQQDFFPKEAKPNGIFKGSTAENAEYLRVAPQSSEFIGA
# [2] = target: T1, Epidermal growth factor receptor; assay: Inhibition of recombinant EGFR (unknown origin) using poly (Glu4, Tyr) as substrate after 60 mins by ADP-glo kinase assay
# Summary of the method: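 ADP-Glo luminescent assay. Each reaction held 30 ng recombinant EGFR, 5 µM ATP and 0.2 µg/µl poly(Glu4,Tyr) in tyrosine kinase buffer with a compound dilution; 60 min at ambient temperature. Stopped with ADP-Glo reagent (40 min), then kinase detection reagent, luminescence read after 30 min. Blank (no enzyme) subtracted; activity expressed as % of the 0 µM reaction. Dilutions run in duplicate.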
# [3] = target: T1, Epidermal growth factor receptor; assay: Inhibition of recombinant EGFR (unknown origin) using poly (Glu4, Tyr) as substrate assessed as inhibition at 1 uM after 60 mins by ADP-glo kinase assay
# [4] = target: T1, Epidermal growth factor receptor; assay: Inhibition of recombinant EGFR (unknown origin) using poly (Glu4, Tyr) as substrate assessed as inhibition at 10 uM after 60 mins by ADP-glo kinase assay
# [5] = target: T1, Epidermal growth factor receptor; assay: Inhibition of recombinant EGFR (unknown origin) using poly (Glu4, Tyr) as substrate assessed as inhibition at 30 uM after 60 mins by ADP-glo kinase assay
# MCF7 [6] = assay: Antiproliferative activity against human MCF7 cells at 50 uM after 48 hrs by SRB assay; assay type: functional; conditions: MCF7, 48 h, read-out: GI
# MCF7 [7] = assay: Antiproliferative activity against human MCF7 cells at 1 uM after 48 hrs by SRB assay; assay type: functional; conditions: MCF7, 48 h, read-out: GI
# Summary of the method: (§1)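 Cells kept in RPMI-1640 with 2 mM glutamine, 10% FBS, penicillin/streptomycin, 37°C, 5% CO2. Seeded and grown 24 h, then test material in complete medium added and incubated 48 h. Fixed with cold TCA 1 h at 4°C, stained with 0.4% SRB in 1% acetic acid for 30 min, dye dissolved in 10 mM Tris pH 10.4, OD read at 540 nm.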
# HCT-116 [8] = assay: Antiproliferative activity against human HCT116 cells at 20 uM after 48 hrs by SRB assay; assay type: functional; conditions: HCT-116, 48 h, read-out: GI
# Summary of the method: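 Cells kept in RPMI-1640 with 2mM glutamine, 10% FBS, streptomycin and penicillin at 37°C, 5% CO2. Seeded cells grown 24 h, then exposed to compound in complete medium for 48 h. Fixed with cold TCA 1 h at 4°C, stained with 0.4% SRB 30 min, bound dye dissolved in 10mM Tris pH 10.4, OD read at 540 nm. Blank-subtracted percent growth inhibition taken against untreated cells as 100%.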
# HCT-116 [9] = assay: Antiproliferative activity against human HCT116 cells at 50 uM after 48 hrs by SRB assay; assay type: functional; conditions: HCT-116, 48 h, read-out: GI
# MCF7 [10] = assay: Induction of apoptotic bodies formation in human MCF7 cells at 50 nM after 24 hrs by DAPI staining based immunofluorescence microscopy; assay type: functional, cell-based
# PC-3 [11] = assay: Antiproliferative activity against human PC3 cells at 1 uM after 48 hrs by SRB assay; assay type: functional; conditions: PC-3, 48 h, read-out: GI
# Summary of the method: as §1
# A549 [12] = assay: Antiproliferative activity against human A549 cells at 50 uM after 48 hrs by SRB assay; assay type: functional; conditions: A549, 48 h, read-out: GI
# PC-3 [13] = assay: Antiproliferative activity against human PC3 cells at 50 uM after 48 hrs by SRB assay; assay type: functional; conditions: PC-3, 48 h, read-out: GI
# A549 [14] = assay: Antiproliferative activity against human A549 cells at 1 uM after 48 hrs by SRB assay; assay type: functional; conditions: A549, 48 h, read-out: GI
# Summary of the method: as §1
compound,measurement,setting,value
CCCCOC(=O)c1c(-c2ccccc2)nn2ccccc12,inhibition,[1],72%
same,IC50,[2],23.7 µM
same,inhibition,[3],16%
same,inhibition,[4],37%
same,inhibition,[5],51%
COc1cccc2c1C(=O)c1c(O)c3c(c(O)c1C2=O)C[C@@](O)(C(=O)CO)C[C@@H]3O[C@H]1C[C@H](N)[C@H](O)[C@H](C)O1 [DOXORUBICIN],inhibition of growth at 50 µM,MCF7 [6],62%
same,inhibition of growth at 1 µM,MCF7 [7],62%
O=c1[nH]cc(F)c(=O)[nH]1 [FLUOROURACIL],inhibition of growth at 20 µM,HCT-116 [8],58%
same,inhibition of growth at 50 µM,HCT-116 [9],58%
CC(=O)O[C@H]1C(=O)[C@@]2(C)[C@H]([C@H](OC(=O)c3ccccc3)[C@]3(O)C[C@H](OC(=O)[C@H](O)[C@@H](NC(=O)c4ccccc4)c4ccccc4)C(C)=C1C3(C)C)[C@]1(OC(C)=O)CO[C@@H]1C[C@@H]2O [PACLITAXEL],Activity,MCF7 [10],Active
same,inhibition of growth at 1 µM,PC-3 [11],72%
same,inhibition of growth at 50 µM,A549 [12],78%
same,inhibition of growth at 50 µM,PC-3 [13],72%
same,inhibition of growth at 1 µM,A549 [14],78%
